Activity calls are given as the source filed them. The rule behind the calls is not given here.
Tests used:
[1] = Inhibition of hexa-His-tagged human soluble epoxide hydrolase N-terminal phosphatase domain expressed in Escherichia coli BL21(DE3) pre-incubated for 30 mins before FDP substrate addition by fluorescence based assay
[2] = biological target: T1, Prostaglandin G/H synthase 2 (Homo sapiens, UniProt P35354); assay: Inhibition of COX2 in LPS-stimulated human monocytes assessed as reduction in PGE2 production by LC-tandem MIS analysis; type: cell-based
T1 sequence (P35354 whole entry): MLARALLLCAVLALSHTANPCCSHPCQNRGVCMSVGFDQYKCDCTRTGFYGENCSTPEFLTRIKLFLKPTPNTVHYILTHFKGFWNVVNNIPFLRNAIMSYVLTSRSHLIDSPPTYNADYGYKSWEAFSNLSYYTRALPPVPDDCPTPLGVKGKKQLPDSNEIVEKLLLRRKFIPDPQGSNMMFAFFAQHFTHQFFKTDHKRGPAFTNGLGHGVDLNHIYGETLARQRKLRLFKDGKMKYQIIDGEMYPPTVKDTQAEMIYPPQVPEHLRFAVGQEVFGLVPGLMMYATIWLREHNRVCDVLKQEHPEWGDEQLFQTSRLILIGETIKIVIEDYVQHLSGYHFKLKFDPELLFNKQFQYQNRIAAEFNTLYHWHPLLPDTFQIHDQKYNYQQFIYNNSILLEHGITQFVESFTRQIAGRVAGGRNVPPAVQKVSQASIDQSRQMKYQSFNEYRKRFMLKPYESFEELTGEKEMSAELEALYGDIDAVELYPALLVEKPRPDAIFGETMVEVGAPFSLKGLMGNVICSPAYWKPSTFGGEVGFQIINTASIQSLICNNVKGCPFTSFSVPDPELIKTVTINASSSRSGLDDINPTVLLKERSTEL
Outline: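 Human monocytes resuspended in HBSS and pretreated with increasing compound concentrations before LPS challenge. PGE2 quantified by LC−MS/MS using PGE2-d4 isotope-dilution internal standard.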

[3] = biological target: T2, Bifunctional epoxide hydrolase 2 (Rattus norvegicus, UniProt P80299); assay: Inhibition of hydrolase activity of full length rat soluble epoxide hydrolase pre-incubated for 30 mins before PHOME substrate addition by fluorescence based assay
T2 sequence (P80299 whole entry): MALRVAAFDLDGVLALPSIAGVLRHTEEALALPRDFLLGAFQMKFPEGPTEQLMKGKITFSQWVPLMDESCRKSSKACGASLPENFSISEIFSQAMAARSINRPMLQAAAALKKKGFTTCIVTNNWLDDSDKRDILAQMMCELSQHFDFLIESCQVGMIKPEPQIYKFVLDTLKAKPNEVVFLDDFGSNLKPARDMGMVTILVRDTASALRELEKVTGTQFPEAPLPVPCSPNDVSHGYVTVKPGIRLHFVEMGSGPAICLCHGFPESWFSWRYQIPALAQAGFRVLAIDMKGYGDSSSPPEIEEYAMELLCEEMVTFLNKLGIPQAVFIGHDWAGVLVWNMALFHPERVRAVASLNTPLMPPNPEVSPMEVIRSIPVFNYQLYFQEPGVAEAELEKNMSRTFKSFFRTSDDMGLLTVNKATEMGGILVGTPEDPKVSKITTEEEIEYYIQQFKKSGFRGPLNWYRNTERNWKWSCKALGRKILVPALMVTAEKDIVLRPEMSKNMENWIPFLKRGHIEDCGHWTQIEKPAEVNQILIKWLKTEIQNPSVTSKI
Outline: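 Hydrolase assay with 0.1 μM full-length enzyme in Bis-Tris pH 7 containing 0.1 mg/mL BSA and 0.01% Triton X-100. […] Reaction started with PHOME (50 μM final). 6-Methoxynaphthaldehyde fluorescence (ex 330/em 465 nm) read every minute for 45 min. Triplicates.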

[4] = biological target: T3, Retinoic acid receptor RXR-alpha (Homo sapiens) (UniProt P19793); assay: Activation of Gal4-fused human RXRalpha LBD transfected in HEK293T cells at 10 uM after 12 to 14 hrs by luciferase reporter gene assay; type: cell-based
T3 sequence (whole entry): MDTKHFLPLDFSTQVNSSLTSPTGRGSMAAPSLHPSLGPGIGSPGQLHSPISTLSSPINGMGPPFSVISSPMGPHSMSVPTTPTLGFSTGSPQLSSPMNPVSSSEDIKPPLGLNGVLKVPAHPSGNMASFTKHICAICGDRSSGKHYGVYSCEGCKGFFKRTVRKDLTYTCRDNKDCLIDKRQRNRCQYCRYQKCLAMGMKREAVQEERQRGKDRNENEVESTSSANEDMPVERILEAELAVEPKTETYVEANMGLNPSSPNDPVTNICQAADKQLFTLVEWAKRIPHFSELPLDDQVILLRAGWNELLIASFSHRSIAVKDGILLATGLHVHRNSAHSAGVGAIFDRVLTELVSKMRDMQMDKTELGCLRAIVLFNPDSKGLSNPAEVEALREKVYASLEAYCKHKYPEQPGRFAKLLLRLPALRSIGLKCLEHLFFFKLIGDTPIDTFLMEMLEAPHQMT
Outline: (§1)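 Gal4–human nuclear receptor LBD fusion (pFA-CMV-hNR-LBD) co-transfected with pFR-Luc and pRL-SV40 (Lipofectamine LTX) into HEK293T cells seeded the day before. 5 h post-transfection, compound added in Opti-MEM with 0.1% DMSO and incubated 12−14 h. Dual-Glo firefly/Renilla luciferase read. Activation expressed relative to reference agonist at 1 μM. Triplicates, ≥3 independent experiments.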

[5] = biological target: T4, Peroxisome proliferator-activated receptor alpha (Homo sapiens) (UniProt Q07869); assay: Activation of Gal4-fused human PPARalpha LBD transfected in HEK293T cells at 10 uM after 12 to 14 hrs by luciferase reporter gene assay; type: cell-based; outline: as §1
T4 sequence (whole entry): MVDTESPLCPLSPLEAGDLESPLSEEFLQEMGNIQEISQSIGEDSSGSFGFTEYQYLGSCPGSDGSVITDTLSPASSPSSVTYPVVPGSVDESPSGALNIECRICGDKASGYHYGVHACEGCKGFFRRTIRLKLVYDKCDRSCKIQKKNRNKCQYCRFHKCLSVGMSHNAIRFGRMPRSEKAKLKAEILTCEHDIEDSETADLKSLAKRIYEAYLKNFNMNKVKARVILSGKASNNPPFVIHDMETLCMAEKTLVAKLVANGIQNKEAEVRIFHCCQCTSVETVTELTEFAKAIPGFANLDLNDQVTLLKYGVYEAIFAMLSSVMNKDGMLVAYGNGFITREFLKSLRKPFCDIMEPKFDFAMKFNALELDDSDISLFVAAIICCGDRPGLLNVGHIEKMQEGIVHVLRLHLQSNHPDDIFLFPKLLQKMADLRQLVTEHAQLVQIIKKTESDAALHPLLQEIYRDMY

Structure (SMILES) | IC50 [1] [nM] | IC50 [2] [nM] | IC50 [3] [nM] | Activity [4] [%] | Activity [5]
O=C(O)CCCc1nc(-c2ccc(Cl)c(Cl)c2)c(-c2ccccc2)o1 | 58 | 420 | > 30000 | 77 | inactive
O=C(O)CCc1nc(-c2ccccc2)c(-c2ccccc2)o1 [OXAPROZIN] | 5000 | 110 | > 300000 | 14.4 | inactive

Source: ChEMBL document CHEMBL4414562, “Discovery of the First in Vivo Active Inhibitors of the Soluble Epoxide Hydrolase Phosphatase Domain” (J Med Chem, 2019)
